Test results taken from ChEMBL document CHEMBL1145456, “Antitumor agents 253. Design, synthesis, and antitumor evaluation of novel 9-substituted phenanthrene-based tylophorine derivatives as potential anticancer agents” (J Med Chem, 2007).
Active and inactive are the calls of the source. The calls are words filed in the database; no cut-off is given here.

Assays:
A549 [1] = test: Cytotoxicity against human A549 cells by SRB microtiter plate assay; assay type: functional, cell-based
Outline: (§1)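 Cells were cultured at 37 °C, 5% CO₂, in RPMI-1640 with 25 mM HEPES, 2% bicarbonate, 10% FBS and kanamycin. Compounds were added from DMSO stocks, final DMSO ≤1% (v/v). IC₅₀ was interpolated from dose-response data. Each test was run in triplicate in independent experiments.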

[2] = Cytotoxicity against multidrug resistant human KB-Vin cells by SRB microtiter plate assay; assay type: functional, cell-based; outline: as §1
DU-145 = test: Cytotoxicity against human DU145 cells by SRB microtiter plate assay; assay type: functional, cell-based; outline: as §1
ZR-75-1 = test: Cytotoxicity against human ZR751cells by SRB microtiter plate assay; assay type: functional, cell-based; outline: as §1
KB = test: Cytotoxicity against human KB cells by SRB microtiter plate assay; assay type: functional, cell-based
Outline: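 KB cells grown at 37 °C, 5% CO₂, humidified, in RPMI-1640 with 25 mM HEPES, 2% (w/v) sodium bicarbonate, 10% FBS and 100 µg/mL kanamycin. Compounds were added from DMSO stocks, with final DMSO at or below 1% (v/v). IC₅₀ was interpolated from dose-response data. Each test was run in triplicate, and independent tests were repeated.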

A549 [3] = test: Antitumor activity against human A549 xenografted SCID mouse model at 10 mg/kg, ip after 5 days; assay type: functional, organism-based; parameters: dose 10 mg/kg
Outline: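 Male SCID mice were inoculated s.c. on the dorsal side with 1.5 × 10⁷ A549 cells. Day 1 was when tumors reached ≥5 mm; groups of six. Dosing ip at 10 mL/kg every 4 days for six doses. Tumor size and body weight recorded every 4 days. Tumor weight = length × width² × 0.5. T/C = (Tn−T1)/(Cn−C1) × 100% against vehicle.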

SMILES	IC50 (A549 [1]; Homo sapiens, A549)	IC50 (DU-145; Homo sapiens, DU-145)	IC50 (ZR-75-1; Homo sapiens, ZR-75-1)	IC50 (KB; Homo sapiens, KB)	further results
COc1ccc2c(CN3CCC[C@H]3CO)cc3cc4c(cc3c2c1)OCO4	700 nM				
COc1ccc2c3c(c4cc(OC)c(OC)cc4c2c1)C[C@H]1CCCN1C3 [(-)-ANTOFINE]	8 nM	9 nM	8 nM	13 nM	IC50 ([2]; Homo sapiens, KBVIN): 9 nM
COc1ccc2c(CN3CCN(CCOCCO)CC3)cc3cc4c(cc3c2c1)OCO4	57100 nM				
COc1ccc2c(CN3CCC[C@@H]3C(=O)O)cc3cc4c(cc3c2c1)OCO4	5200 nM				
COc1ccc2c(CN3CCN(c4ccccc4Cl)CC3)cc3cc4c(cc3c2c1)OCO4					Activity (A549 [1]): inactive
COc1ccc2c(CNCCCCCO)cc3cc4c(cc3c2c1)OCO4	270 nM				
COc1ccc2c(CN3CCC[C@@H]3CO)cc3cc4c(cc3c2c1)OCO4	1100 nM				
COc1ccc2c(CN3CCN(c4ccc(O)cc4)CC3)cc3cc4c(cc3c2c1)OCO4	220 nM	150 nM	180 nM	130 nM	IC50 ([2]; Homo sapiens, KBVIN): 340 nM
COc1ccc2c(CN3CCC(CCO)CC3)cc3cc4c(cc3c2c1)OCO4 [listing 1 of 2 here]	150 nM				IC50 [2]: 500 nM; IC50 (DU-145; du-145): 150 nM; IC50 (ZR-75-1; zr-75-1): 30 nM; IC50 (KB; kb): 420 nM
O=C(O)C1CCN(Cc2cc3cc4c(cc3c3cc(OCc5ccccc5)ccc23)OCO4)CC1	2100 nM				
COc1ccc2c(CN3CCCC[C@H]3CO)cc3cc4c(cc3c2c1)OCO4 [listing 1 of 2 here]					IC50 [2]: 90 nM; IC50 (DU-145; du-145): 90 nM; IC50 (ZR-75-1; zr-75-1): 80 nM
CC[C@]1(O)C[C@H]2CN(CCc3c([nH]c4ccccc34)[C@@](C(=O)OC)(c3cc4c(cc3OC)N(C=O)[C@H]3[C@@](O)(C(=O)OC)[C@H](OC(C)=O)[C@]5(CC)C=CCN6CC[C@]43[C@@H]65)C2)C1 [VINCRISTINE]	40 nM	85 nM	40 nM	6 nM	IC50 ([2]; Homo sapiens, KBVIN): 5300 nM
COc1ccc2c(CNCCCCCCO)cc3cc4c(cc3c2c1)OCO4 [listing 1 of 2 here]	200 nM				IC50 [2]: 350 nM; IC50 (DU-145; du-145): 440 nM; IC50 (ZR-75-1; zr-75-1): 130 nM; IC50 (KB; kb): 250 nM
COc1ccc2c(CN3CCC(CCO)CC3)cc3cc4c(cc3c2c1)OCO4 [listing 2 of 2 here]		100 nM	20 nM		IC50 [2]: 200 nM; IC50 (A549 [1]; a549): 90 nM; IC50 (KB; kb): 200 nM
O=C(O)[C@@H]1CCCCN1Cc1cc2cc3c(cc2c2cc(OCc4ccccc4)ccc12)OCO3	3200 nM				
COc1cc([C@@H]2c3cc4c(cc3[C@@H](O[C@@H]3O[C@@H]5CO[C@@H](C)O[C@H]5[C@H](O)[C@H]3O)[C@H]3COC(=O)[C@H]23)OCO4)cc(OC)c1O [ETOPOSIDE]	1400 nM	2400 nM	3100 nM	4800 nM	IC50 ([2]; Homo sapiens, KBVIN): > 10000 nM
COc1ccc2c(CN3CCC[C@H]3C(=O)O)cc3cc4c(cc3c2c1)OCO4	2100 nM				

SMILES	IC50 (A549 [1]; Homo sapiens, A549)	IC50 (DU-145; Homo sapiens, DU-145)	IC50 (ZR-75-1; Homo sapiens, ZR-75-1)	IC50 (KB; Homo sapiens, KB)	further results
COc1ccc2c(CN3CCC(CO)CC3)cc3cc4c(cc3c2c1)OCO4 [listing 1 of 3 here]		50 nM	40 nM		IC50 [2]: 40 nM; IC50 (A549 [1]; a549): 70 nM; IC50 (KB; kb): 70 nM
COc1cccc2c1C(=O)c1c(O)c3c(c(O)c1C2=O)C[C@@](O)(C(=O)CO)C[C@@H]3O[C@H]1C[C@H](N)[C@H](O)[C@H](C)O1 [DOXORUBICIN]	180 nM	130 nM	40 nM	180 nM	IC50 ([2]; Homo sapiens, KBVIN): > 4000 nM
OC[C@@H]1CCCCN1Cc1cc2cc3c(cc2c2cc(OCc4ccccc4)ccc12)OCO3	1300 nM				
COc1ccc2c(CN3CCN(c4ccc(Cl)cc4)CC3)cc3cc4c(cc3c2c1)OCO4	65200 nM				
COc1ccc2c(CNCCCCCC(=O)O)cc3cc4c(cc3c2c1)OCO4	800 nM	670 nM	540 nM	330 nM	IC50 ([2]; Homo sapiens, KBVIN): 830 nM
COc1ccc2c(CN3CCCC[C@H]3CO)cc3cc4c(cc3c2c1)OCO4 [listing 2 of 2 here]	160 nM		100 nM	120 nM	IC50 ([2]; Homo sapiens, KBVIN): 160 nM; IC50 (DU-145; du-145): 210 nM
COc1ccc2c(CNCCCCC(=O)O)cc3cc4c(cc3c2c1)OCO4	1300 nM				
COc1ccc2c(CNCCCCCCO)cc3cc4c(cc3c2c1)OCO4 [listing 2 of 2 here]			80 nM	230 nM	IC50 [2]: 160 nM; IC50 (DU-145; du-145): 70 nM
COc1ccc2c(CN3CCN(CCO)CC3)cc3cc4c(cc3c2c1)OCO4	630 nM	250 nM	230 nM	500 nM	IC50 ([2]; Homo sapiens, KBVIN): 510 nM
COc1ccc2c(CN3CCC(CO)CC3)cc3cc4c(cc3c2c1)OCO4 [listing 2 of 3 here]	80 nM				IC50 [2]: 90 nM; IC50 (DU-145; du-145): 30 nM; IC50 (ZR-75-1; zr-75-1): 30 nM; IC50 (KB; kb): 240 nM
COc1ccc2c(CN3CCC(C(=O)O)CC3)cc3cc4c(cc3c2c1)OCO4	230 nM	310 nM	250 nM	150 nM	IC50 ([2]; Homo sapiens, KBVIN): 380 nM
COc1ccc2c(CNCCCCCCCCCCC(=O)O)cc3cc4c(cc3c2c1)OCO4	3200 nM				
OCC1CCN(Cc2cc3cc4c(cc3c3cc(OCc5ccccc5)ccc23)OCO4)CC1	700 nM				
COc1ccc2c(CN3CCCC[C@H]3C(=O)O)cc3cc4c(cc3c2c1)OCO4	500 nM				
CC[C@H]1CN2CCc3cc(OC)c(OC)cc3[C@@H]2C[C@@H]1C[C@H]1NCCc2cc(OC)c(OC)cc21 [EMETINE]	40 nM	60 nM	100 nM	40 nM	IC50 ([2]; Homo sapiens, KBVIN): > 2000 nM
COc1ccc2c(CN3CCC(CO)CC3)cc3cc4c(cc3c2c1)OCO4 [listing 3 of 3 here]					Activity (A549 [3]): Active
COc1ccc2c(CNCCCCCCCCCCCO)cc3cc4c(cc3c2c1)OCO4	2600 nM				
